Key:
[1] = Stability of the analytes in human plasma at QC levels; type: in vitro ADME; conditions: n = 5; for Short-term Dev. (%) / Short-term MCM ± SD: 6 h, r.t.; for Short-term Dev. (%) / Short-term MCM ± SD / Long-term Dev. (%) / Long-term MCM ± SD / Freeze–thaw Dev. (%) / Freeze–thaw MCM ± SD: human plasma; for Long-term Dev. (%) / Long-term MCM ± SD: 40 days; for Long-term Dev. (%) / Long-term MCM ± SD / Freeze–thaw Dev. (%) / Freeze–thaw MCM ± SD: −40 °C; for The autosampler Dev. (24h, %) / The autosampler MCM ± SD (24h) / The autosampler Dev. (48h, %) / The autosampler MCM ± SD (48h): autosampler r.t.; for Freeze–thaw Dev. (%) / Freeze–thaw MCM ± SD: four cycles
Procedure, shortened: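 QC plasma made by spiking working solution into drug-free human plasma (1:9); the phosphate ester is pre-stabilised with 2M sodium cacodylate and 50% KF. Freeze-thaw: frozen at −40 °C for 24 h, thawed at 25 °C. Short-term: 6 h at room temperature. Long-term: −40 °C for 40 days. Quantified by UPLC-MS/MS against 1/x-weighted analyte/IS peak-area-ratio calibration curves.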

[2] = reported; cited from earlier work

## CCC(=O)OCC(=O)[C@@]1(OC(=O)CC)[C@@H](C)C[C@H]2[C@@H]3CCC4=CC(=O)C=C[C@]4(C)[C@@]3(F)[C@@H](O)C[C@@]21C [BDP, betamethasone dipropionate]
[1]; high QC
  Short-term Dev. (%): −0.51%
  Short-term MCM ± SD: 44.42 ± 0.893 × 10^−9 mol·dm^−3
  Long-term Dev. (%): 4.01%
  Long-term MCM ± SD: 46.43 ± 1.399 × 10^−9 mol·dm^−3
  The autosampler Dev. (24h, %): −6.84%
  The autosampler MCM ± SD (24h): 41.59 ± 1.016 × 10^−9 mol·dm^−3
  The autosampler Dev. (48h, %): −2.95%
  The autosampler MCM ± SD (48h): 43.33 ± 1.131 × 10^−9 mol·dm^−3
  Freeze–thaw Dev. (%): 0.68%
  Freeze–thaw MCM ± SD: 44.94 ± 1.177 × 10^−9 mol·dm^−3
[1]; low QC
  Short-term Dev. (%): 4.0%
  Short-term MCM ± SD: 0.258 ± 0.048 × 10^−9 mol·dm^−3
  Long-term Dev. (%): −3.2%
  Long-term MCM ± SD: 0.240 ± 0.012 × 10^−9 mol·dm^−3
  The autosampler Dev. (24h, %): −11.2%
  The autosampler MCM ± SD (24h): 0.220 ± 0.016 × 10^−9 mol·dm^−3
  The autosampler Dev. (48h, %): −10.4%
  The autosampler MCM ± SD (48h): 0.222 ± 0.020 × 10^−9 mol·dm^−3
  Freeze–thaw Dev. (%): 11.2%
  Freeze–thaw MCM ± SD: 0.276 ± 0.042 × 10^−9 mol·dm^−3
[1]; middle QC
  Short-term Dev. (%): 2.04%
  Short-term MCM ± SD: 4.746 ± 0.155 × 10^−9 mol·dm^−3
  Long-term Dev. (%): 1.80%
  Long-term MCM ± SD: 4.734 ± 0.141 × 10^−9 mol·dm^−3
  The autosampler Dev. (24h, %): −7.45%
  The autosampler MCM ± SD (24h): 4.304 ± 0.123 × 10^−9 mol·dm^−3
  The autosampler Dev. (48h, %): −5.68%
  The autosampler MCM ± SD (48h): 4.387 ± 0.103 × 10^−9 mol·dm^−3
  Freeze–thaw Dev. (%): 3.45%
  Freeze–thaw MCM ± SD: 4.811 ± 0.135 × 10^−9 mol·dm^−3
[2]
  elimination half-life time: 25.8 min

— PMC5042352 (Analytical methods : advancing methods and applications, 2016)
